From ChEMBL document CHEMBL1152342, “Thiazomycins, thiazolyl peptide antibiotics from Amycolatopsis fastidiosa” (2009)
Converted amounts (≈) assume the structure as drawn.

Columns and labels:
Assay type in all cases: functional
[1] = test system: Streptococcus pneumoniae; assay: Antibacterial activity against penicillin-sensitive Streptococcus pneumoniae CL8002 after 20 hrs by twofold serial broth dilution method; conditions: CL8002, 20 h
Procedure, shortened: (§1)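 MICs by NCCLS (now CLSI) twofold serial broth dilution. Cation-adjusted Mueller Hinton broth was the standard medium, with CAMHB + 2.5% lysed horse blood used for certain strains. Cultures were incubated at 37 °C for 20 h before reading.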

[2] = test system: Staphylococcus aureus; assay: Antibacterial activity against methicillin-sensitive Staphylococcus aureus MB2865 after 20 hrs by twofold serial broth dilution method; conditions: MB2865, 20 h; procedure, shortened: as §1
[3] = test system: Enterococcus faecalis; assay: Antibacterial activity against vancomycin-sensitive Enterococcus faecalis CL8516 after 20 hrs by twofold serial broth dilution method; conditions: CL8516, 20 h; procedure, shortened: as §1
[4] = test system: Enterococcus faecium; assay: Antibacterial activity against vancomycin, linezolid-resistant Enterococcus faecium CL5791 after 20 hrs by twofold serial broth dilution method in presence of 50% human serum; conditions: CL5791, 20 h; procedure, shortened: as §1
[5] = test system: Staphylococcus aureus; assay: Antibacterial activity against macrolide, methicillin-resistant Staphylococcus aureus CL5705 after 20 hrs by twofold serial broth dilution method; conditions: CL5705, 20 h; procedure, shortened: as §1
[6] = test system: Staphylococcus aureus; assay: Antibacterial activity against methicillin-sensitive Staphylococcus aureus MB2865 after 20 hrs by twofold serial broth dilution method in presence of 50% human serum; conditions: MB2865, 20 h; procedure, shortened: as §1
[7] = test system: Staphylococcus epidermidis; assay: Antibacterial activity against Staphylococcus epidermidis CL8040 after 20 hrs by twofold serial broth dilution method; conditions: CL8040, 20 h; procedure, shortened: as §1
[8] = test system: Streptococcus pyogenes; assay: Antibacterial activity against Streptococcus pyogenes CL10440 after 20 hrs by twofold serial broth dilution method; conditions: CL10440, 20 h; procedure, shortened: as §1
[9] = test system: Staphylococcus haemolyticus; assay: Antibacterial activity against ampicillin-sensitive Staphylococcus haemolyticus CL8544 after 20 hrs by twofold serial broth dilution method; conditions: CL8544, 20 h; procedure, shortened: as §1
[10] = test system: Streptococcus pneumoniae; assay: Antibacterial activity against penicillin-resistant Streptococcus pneumoniae CL5771 after 20 hrs by twofold serial broth dilution method; conditions: CL5771, 20 h; procedure, shortened: as §1
[11] = test system: Candida albicans; assay: Antifungal activity against Candida albicans MY1055 after 20 hrs by twofold serial broth dilution method; conditions: MY1055, 20 h
[12] = test system: Enterococcus faecalis; assay: Antibacterial activity against vancomycin, macrolide-resistant, linezolid-sensitive Enterococcus faecalis CL5246 after 20 hrs by twofold serial broth dilution method; conditions: CL5246, 20 h; procedure, shortened: as §1
[13] = test system: Staphylococcus aureus; assay: Antibacterial activity against macrolide, imipenem, methicillin-resistant Staphylococcus aureus MB5393 after 20 hrs by twofold serial broth dilution method; conditions: MB5393, 20 h; procedure, shortened: as §1
[14] = test system: Staphylococcus aureus; assay: Antibacterial activity against vancomycin-intermediate, macrolide, methicillin-resistant Staphylococcus aureus CL5706 after 20 hrs by twofold serial broth dilution method; conditions: CL5706, 20 h; procedure, shortened: as §1
[15] = test system: Staphylococcus aureus; assay: Antibacterial activity against macrolide-sensitive, Linezolid, methicillin-resistant Staphylococcus aureus CL5814 after 20 hrs by twofold serial broth dilution method; conditions: CL5814, 20 h; procedure, shortened: as §1
[16] = test system: Enterococcus faecium; assay: Antibacterial activity against vancomycin, linezolid-resistant Enterococcus faecium CL5791 after 20 hrs by twofold serial broth dilution method; conditions: CL5791, 20 h; procedure, shortened: as §1

Row | SMILES | MIC [1] | MIC [2] | MIC [3] | MIC [4] | MIC [5] | MIC [6] | MIC [7] | MIC [8] | MIC [9] | MIC [10] | MIC [11] | MIC [12] | MIC [13] | MIC [14] | MIC [15] | MIC [16]
1 | C=C(NC(=O)c1csc(-c2nc3c(cc2O)-c2nc(cs2)C(=O)N[C@@H]([C@@H](C)O)C(=O)N/C(=C(\C)OC)c2nc(cs2)C(=O)N[C@@H]([C@H](O)[C@H](O[C@H]2C[C@](C)(O)[C@H](N(C)C)[C@H](C)O2)C(=O)O)c2nc(cs2)C(=O)N[C@@H](CO)c2nc-3cs2)n1)C(N)=O [THIAZOMYCIN E1] | 200 µg/mL (≈ 159 µM) | 100 µg/mL (≈ 79.7 µM) | > 200 µg/mL |  |  |  |  |  |  |  |  |  |  |  |  | 
2 | C=C(NC(=O)c1csc(-c2nc3c(cc2O)-c2nc(cs2)C(=O)N[C@@H]([C@@H](C)O)C(=O)N/C(=C(\C)OC)c2nc(cs2)C(=O)N[C@@H]2c4nc(cs4)C(=O)N[C@@H](COC(=O)c4[nH]c5cccc6c5c4CO[C@@H]2[C@H](OC)C(=O)OC6)c2nc-3cs2)n1)C(N)=O [THIAZOMYCIN B] | 0.008 µg/mL (≈ 0.00633 µM) | 0.02 µg/mL (≈ 0.0158 µM) | 0.1 µg/mL (≈ 0.0791 µM) | 0.1 µg/mL | 0.03 µg/mL (≈ 0.0237 µM) | 0.25 µg/mL | 0.03 µg/mL (≈ 0.0237 µM) | 0.004 µg/mL (≈ 0.00316 µM) | 0.03 µg/mL (≈ 0.0237 µM) | 0.004 µg/mL (≈ 0.00316 µM) | > 32 µg/mL | 0.06 µg/mL (≈ 0.0475 µM) | 0.02 µg/mL (≈ 0.0158 µM) | 0.03 µg/mL (≈ 0.0237 µM) | 0.02 µg/mL (≈ 0.0158 µM) | 0.004 µg/mL (≈ 0.00316 µM)
3 | C=C(NC(=O)c1csc(-c2nc3c(cc2O)-c2nc(cs2)C(=O)N[C@@H]([C@@H](C)O)C(=O)N/C(=C(\C)OC)c2nc(cs2)C(=O)N[C@@H]([C@H](O)[C@H](O)C(=O)O)c2nc(cs2)C(=O)N[C@@H](CO)c2nc-3cs2)n1)C(N)=O [THIAZOMYCIN E2] | > 200 µg/mL | > 200 µg/mL | > 200 µg/mL |  |  |  |  |  |  |  |  |  |  |  |  | 
4 | CC(=O)NC[C@H]1CN(c2ccc(N3CCOCC3)c(F)c2)C(=O)O1 [LINEZOLID] |  |  |  | > 32 µg/mL |  |  | 1 µg/mL (≈ 2.96 µM) | 0.5 µg/mL (≈ 1.48 µM) | 2 µg/mL (≈ 5.93 µM) |  | > 32 µg/mL |  |  |  | > 32 µg/mL | 32 µg/mL (≈ 94.9 µM)
5 | CO/C(C)=C1/NC(=O)[C@H]([C@@H](C)O)NC(=O)c2csc(n2)-c2cc(O)c(-c3nc(C(N)=O)cs3)nc2-c2csc(n2)[C@H](CO)NC(=O)c2csc(n2)[C@H]([C@H](O)[C@H](O)C(=O)O)NC(=O)c2csc1n2 [THIAZOMYCIN E3] | 200 µg/mL (≈ 197 µM) | > 200 µg/mL | 200 µg/mL (≈ 197 µM) |  |  |  |  |  |  |  |  |  |  |  |  | 
6 | C=C(NC(=O)c1csc(-c2nc3c(cc2O)-c2nc(cs2)C(=O)N[C@@H]([C@@H](C)O)C(=O)N/C(=C(\C)OC)c2nc(cs2)C(=O)N[C@@H]2c4nc(cs4)C(=O)N[C@@H](COC(=O)c4c5c6c(cccc6n4O)COC(=O)[C@@H](O[C@H]4C[C@]6(C)OCN(C)[C@@H]6[C@H](C)O4)[C@H]2OC5)c2nc-3cs2)n1)C(N)=O [THIAZOMYCIN] | 0.003 µg/mL (≈ 0.00209 µM) | 0.006 µg/mL (≈ 0.00418 µM) | 0.02 µg/mL (≈ 0.0139 µM) | 0.01 µg/mL | 0.01 µg/mL (≈ 0.00697 µM) | 0.05 µg/mL | 0.03 µg/mL (≈ 0.0209 µM) | 0.002 µg/mL (≈ 0.00139 µM) | 0.02 µg/mL (≈ 0.0139 µM) | 0.003 µg/mL (≈ 0.00209 µM) | > 32 µg/mL | 0.01 µg/mL (≈ 0.00697 µM) | 0.003 µg/mL (≈ 0.00209 µM) | 0.01 µg/mL (≈ 0.00697 µM) | 0.01 µg/mL (≈ 0.00697 µM) | 0.002 µg/mL (≈ 0.00139 µM)
7 | CC[C@H]1OC(=O)[C@H](C)[C@@H](O[C@H]2C[C@@](C)(OC)[C@@H](O)[C@H](C)O2)[C@H](C)[C@@H](O[C@@H]2O[C@H](C)C[C@H](N(C)C)[C@H]2O)[C@](C)(O)C[C@@H](C)C(=O)[C@H](C)[C@@H](O)[C@]1(C)O [ERYTHROMYCIN] | 2 µg/mL (≈ 2.73 µM) | 0.1 µg/mL (≈ 0.136 µM) | 1 µg/mL (≈ 1.36 µM) | > 32 µg/mL | > 32 µg/mL | 0.1 µg/mL | 0.25 µg/mL (≈ 0.341 µM) | ≤ 0.03 µg/mL | 1 µg/mL (≈ 1.36 µM) | 2 µg/mL (≈ 2.73 µM) | > 32 µg/mL | 32 µg/mL (≈ 43.6 µM) | > 32 µg/mL | > 32 µg/mL | 1 µg/mL (≈ 1.36 µM) | > 32 µg/mL
8 | CO/C(C)=C1/NC(=O)[C@H]([C@@H](C)O)NC(=O)c2csc(n2)-c2cc(O)c(-c3nc(C(N)=O)cs3)nc2-c2csc(n2)[C@@H]2COC(=O)c3[nH]c4cccc5c4c3CO[C@H]([C@H](O[C@H]3C[C@](C)(O)[C@H](N(C)C)[C@H](C)O3)C(=O)OC5)[C@H](NC(=O)c3csc1n3)c1nc(cs1)C(=O)N2 [THIAZOMYCIN C] | 0.01 µg/mL (≈ 0.00739 µM) | 0.05 µg/mL (≈ 0.037 µM) | > 0.1 µg/mL | 0.1 µg/mL | 0.1 µg/mL (≈ 0.0739 µM) | 0.1 µg/mL | 0.1 µg/mL (≈ 0.0739 µM) | 0.006 µg/mL (≈ 0.00444 µM) | 0.1 µg/mL (≈ 0.0739 µM) | 0.006 µg/mL (≈ 0.00444 µM) | > 32 µg/mL | 0.1 µg/mL (≈ 0.0739 µM) | 0.05 µg/mL (≈ 0.037 µM) | 0.1 µg/mL (≈ 0.0739 µM) | 0.03 µg/mL (≈ 0.0222 µM) | 0.1 µg/mL (≈ 0.0739 µM)
9 | C=C(NC(=O)c1csc(-c2nc3c(cc2O)-c2nc(cs2)C(=O)N[C@@H]([C@@H](C)O)C(=O)N/C(=C(\C)OC)c2nc(cs2)C(=O)N[C@@H]2c4nc(cs4)C(=O)N[C@@H](COC(=O)c4[nH]c5cccc6c5c4CO[C@@H]2[C@H](O[C@H]2C[C@](C)(O)[C@@H](O)[C@H](C)O2)C(=O)OC6)c2nc-3cs2)n1)C(N)=O [THIAZOMYCIN D] | 0.1 µg/mL (≈ 0.0717 µM) | 0.03 µg/mL (≈ 0.0215 µM) | 0.1 µg/mL (≈ 0.0717 µM) | 1 µg/mL | 0.1 µg/mL (≈ 0.0717 µM) | 1 µg/mL | 0.03 µg/mL (≈ 0.0215 µM) | 0.02 µg/mL (≈ 0.0143 µM) | 0.06 µg/mL (≈ 0.043 µM) | 0.03 µg/mL (≈ 0.0215 µM) | > 32 µg/mL | 0.1 µg/mL (≈ 0.0717 µM) | 0.031 µg/mL (≈ 0.0222 µM) | 0.1 µg/mL (≈ 0.0717 µM) | 0.06 µg/mL (≈ 0.043 µM) | 0.1 µg/mL (≈ 0.0717 µM)
